# Experimental data pooled from the literature.
# Compare with care: the assays were run in different laboratories.
# sapA: sapA (Haemophilus influenzae, UniProt Q4QL73)
# USP28: Ubiquitin carboxyl-terminal hydrolase 28 (USP28, Homo sapiens, UniProt Q96RU2)
SMILES,target,effect on,mode,endpoint,result
CCC(C(=O)Nc1cc(NC2CCNCC2)ccc1C)n1cc(Cl)cc2nc(SCc3ccc(F)cc3)nc1-2 (stereo not drawn),"Ubiquitin carboxyl-terminal hydrolase 7 (USP7, Homo sapiens, UniProt Q93009)",enzyme activity,inhibitor,IC50,> 100000 nM
CC[C@H](C)[C@H](NC(C)=O)C(=O)N[C@@H](CCC(=O)O)C(=O)N[C@H](C(=O)N[C@H](C=O)CC(=O)O)[C@@H](C)O,"Caspase-1 (CASP1, Homo sapiens, UniProt P29466)",enzyme activity,inhibitor,IC50,11 nM
C[C@@H](O)[C@H](NC(=O)CNC(=O)[C@H](Cc1ccc(O)cc1)NC(=O)[C@H](CCCNC(=N)N)NC(=O)[C@@H](N)CO)C(=O)O,sapA,binding,,Kd,31 nM
COC(=O)c1cc(N(C)C(=O)c2ccn3ncc(-c4ccc(C(=O)O)cc4)c3c2)ccc1Cl,"Hepatocyte growth factor receptor (MET, Homo sapiens, UniProt P08581)",enzyme activity,inhibitor,IC50,> 30000 nM
CCC(C(=O)Nc1cc(NC2COC2)ccc1C)n1cc(Br)cc2nc(SCc3ccc(F)cc3)nc1-2 (stereo not drawn),USP28,enzyme activity,inhibitor,IC50,> 100000 nM
C[C@@H](O)[C@H](NC(=O)CNC(=O)[C@H](Cc1ccc(O)cc1)NC(=O)[C@H](CO)NC(=O)[C@@H](N)CCCNC(=N)N)C(=O)O,sapA,binding,,Kd,139 nM
CCC(C(=O)Nc1cc(NC2CCNC2)ccc1C)n1cc(Br)cc2nc(SCc3ccc(F)cc3)nc1-2 (stereo not drawn),USP28,enzyme activity,inhibitor,IC50,> 100000 nM
CNC(=O)c1ccc(-c2cnn3ccc(C(=O)N(C)c4ccc(Cl)c(C(=O)OC)c4)cc23)cc1,"TGF-beta receptor type-1 (TGFBR1, Homo sapiens, UniProt P36897)",enzyme activity,inhibitor,IC50,> 30000 nM
NCCCC[C@H](NC(=O)[C@@H]1CCCN1)C(=O)N[C@@H](CO)C(=O)N[C@@H](CCC(=O)O)C(=O)N[C@@H](CCC(N)=O)C(=O)O,sapA,binding,,Kd,28 nM
